Rows were chosen to be rich in hits. Some 3.7% of all compounds tested hit in one or more screens of this group.
PKD1 inh = blocks activity of human protein kinase D1; PKD1 kinase fluorescence polarization assay; hit rate 0.056% among 200,000; Q15139; inhibition, % (concentration not given with the values); in the data active = inhibition above about 50%
Target sequence (Q15139 whole entry, looked up): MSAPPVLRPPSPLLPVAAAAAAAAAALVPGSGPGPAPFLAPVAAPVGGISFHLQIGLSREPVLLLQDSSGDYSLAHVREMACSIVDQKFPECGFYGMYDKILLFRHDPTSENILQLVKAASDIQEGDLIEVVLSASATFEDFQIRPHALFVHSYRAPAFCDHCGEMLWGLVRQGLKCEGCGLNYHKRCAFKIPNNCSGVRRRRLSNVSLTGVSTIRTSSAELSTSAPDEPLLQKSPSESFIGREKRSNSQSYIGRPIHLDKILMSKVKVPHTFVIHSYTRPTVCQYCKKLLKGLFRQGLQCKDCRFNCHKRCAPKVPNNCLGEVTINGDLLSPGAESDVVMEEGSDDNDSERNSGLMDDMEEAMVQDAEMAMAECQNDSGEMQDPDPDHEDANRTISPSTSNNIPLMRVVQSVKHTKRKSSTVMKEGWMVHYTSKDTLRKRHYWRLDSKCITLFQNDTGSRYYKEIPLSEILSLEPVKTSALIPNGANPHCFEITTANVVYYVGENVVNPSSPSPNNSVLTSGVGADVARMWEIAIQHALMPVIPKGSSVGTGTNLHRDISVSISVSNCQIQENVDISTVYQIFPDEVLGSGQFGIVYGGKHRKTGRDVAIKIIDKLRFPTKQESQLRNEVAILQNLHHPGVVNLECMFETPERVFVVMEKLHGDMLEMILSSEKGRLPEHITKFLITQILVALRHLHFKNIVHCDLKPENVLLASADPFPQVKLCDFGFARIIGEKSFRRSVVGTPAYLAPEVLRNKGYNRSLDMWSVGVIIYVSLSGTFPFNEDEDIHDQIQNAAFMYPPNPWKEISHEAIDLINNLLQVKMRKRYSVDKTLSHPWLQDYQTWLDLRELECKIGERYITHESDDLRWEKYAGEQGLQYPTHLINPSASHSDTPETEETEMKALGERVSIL
m-calpain inh = calpain II (pig) inhibition; inhibition, % at 16 µM; hit rate 0.37% among 220,000; purified calpain II, fluorogenic peptide substrate, 30 min;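 active = inhibition above about 50%, limit read from the data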
KCC2 mod = modulates chloride dependent transport by human KCC2; Q9H2X9; KCC2 cells, thallium flux FluoZin-2 fluorescence; B-score of Tl+ flux slope (higher = more flux/activation; lower = inhibition) at 10 µM; hit rate 2.2% among 190,000;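 active = thallium flux slope and its plate-corrected score both differing from the plate sample mean at a set confidence after two filtering rounds, in either direction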;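 also: slope of fluorescence scaled to starting intensity during 10 to 20 s after thallium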
ROMK primary = modulates human ROMK potassium channel activity; Tet-inducible ROMK, thallium flux fluorescence; actives lie on both sides; P48048; B-score at 10 µM; hit rate 2% among 130,000;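 active = signal ratio slope over the read window, or its plate-corrected B-score, at least 3 SD from the plate mean, either direction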;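 also: B-score of the F/F0 ratio slope over 7 to 12 s after thallium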
Arbovirus anti = antivirals against arbovirus infection; arbovirus infection cell-based antiviral screen; inhibition, % at 10 µM; hit rate 0.37% among 200,000; AID 1251; in the data active = inhibition above about 30%
MDM2 E3 inh = blocks human Mdm2 ubiquitin ligase activity. Q00987. cell-based MDM2 ubiquitination luciferase reporter, 2 h; 0 = plate control, 100 = twice control, blank-subtracted. signal enhancement, % at 5 µM. hit rate 0.11% among 210,000;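 active = signal enhancement of 30% or more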;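 also: luminescence tracks abundance of the self-degrading MDM2-luciferase fusion protein; higher signal means inhibition of MDM2 E3 ligase activity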
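Test system: mammalian cells stably expressing self-ubiquitinating, self-degrading MDM2 E3–luciferase fusion; Amount: 2000 cells in each well; Medium: DMEM; Schedule: 4 h settle plus 2 h compound, 37 °C; Technique: SteadyLite luciferase luminescence after 15 min room-temperature reagent incubation; Benchmarks: plate control and blank wells.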
KCC2 secondary = KCC2 (human) modulation, secondary assay | AID 1713 | HEK293-KCC2, thallium flux, FluoZin2 fluorescence; active compounds read high | hit rate 15% among 3,700 | shares compounds with KCC2 mod | normalised thallium flux (F/F0 slope) at 10 µM;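 active = thallium flux slope above the same plate's solvent-only control mean plus 3 SD; inconclusive = the two replicate wells disagree; inactive = no significant difference from solvent-only control wells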
KCC2 bumet counter = thallium flux despite bumetanide block in KCC2 cells, secondary assay 3 | shares compounds with KCC2 mod | HEK293-KCC2 + bumetanide/ouabain, thallium flux FluoZin2; active compounds read high | normalized thallium flux at 10 µM | hit rate 49% among 3,700;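 active = thallium entry rate above the same plate's blocked-transporter control wells by more than 3 SD; inconclusive = the two repeat wells disagree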;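 also: raw slope of fluorescence over initial fluorescence between 10 and 20 s after thallium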
KCC2 sec2 = KCC2 (human) modulation, second secondary assay | shares compounds with KCC2 mod | HEK293-KCC2, thallium flux FluoZin2 fluorescence; actives lie on both sides; F/F0 rise rate, 10–20 s post-thallium | normalized thallium flux at 10 µM | hit rate 23% among 3,700 | AID 1715;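 active = thallium flux slope more than 3 SD above or below the plate's solvent-only control mean, mostly below; inconclusive = the two repeat wells disagreed; inactive = no significant shift from solvent-only controls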;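 also: raw slope with 0.1% DMSO as baseline and bumetanide as block control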
HEK counter1 = counter-screen for KCC2 modulators: effect in parental HEK293 cells | shares compounds with KCC2 mod | thallium flux FluoZin2, ouabain; baseline-ratio fluorescence slope, 10–20 s after thallium | thallium flux rate (normalised fluorescence) at 10 µM | hit rate 46% among 3,700;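 active = thallium flux rate significantly above the same plate's solvent-only control wells, beyond their mean plus 3 SD; inconclusive = the two replicate wells gave conflicting results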
KCC2 retest ouab = modulates human KCC2 on retest with ouabain. shares compounds with KCC2 mod. HEK293-KCC2, thallium flux FluoZin2 fluorescence; bidirectional: low = inhibitor, high = activator. raw Tl+ flux slope (below DMSO = inhibition, above = activation) at 10 µM. hit rate 48% among 3,700. AID 1717;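 active = thallium flux slope beyond 3 SD from same-plate DMSO control mean in most replicates, usually higher, sometimes lower; inconclusive = repeat tests gave conflicting results; inactive = no significant difference from controls in most replicates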;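 also: slope of initial-normalized fluorescence between seconds 10 and 20 after thallium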
HEK293 Tl flux2 = parental HEK flux effect, counter-screen 2. shares compounds with KCC2 mod. HEK293 parental, thallium flux FluoZin-2 fluorescence slope. thallium flux slope at 10 µM. hit rate 33% among 3,700. AID 1718;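 active = thallium flux slope above the same plate's solvent-control mean plus 3 SD in both duplicate wells; inconclusive = duplicate wells that disagreed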;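 also: run without ouabain in cells lacking the KCC2 cotransporter; slope of fluorescence scaled to its starting value between 10 and 20 s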
* = called active by the depositor; ? = inconclusive; nt = not tested or not shown.

SMILES	PKD1 inh	m-calpain inh	KCC2 mod	ROMK primary	Arbovirus anti	MDM2 E3 inh	KCC2 secondary	KCC2 bumet counter	KCC2 sec2	HEK counter1	KCC2 retest ouab	HEK293 Tl flux2
Cc1ccc(-c2nc(=S)c3c(n2CC2CCCO2)CC(C)(C)OC3)cc1 (stereo unspecified)	-9.6	13.6	nt	nt	7.1	-13.7	nt	nt	nt	nt	nt	nt
O=C(Oc1c(-c2ccccc2)oc2ccccc2c1=O)c1ccccc1	-3.0	-19.0	nt	0.0385	-0.3	-18.6	0.0139*	0.0676*	0.0364	?	0.0553*	?
O=C(CSc1nc2ccccc2[nH]1)Nc1ccc(F)c(F)c1	1.7	39.0	-1.82	-1.64	14.1	-9.4	nt	nt	nt	nt	nt	nt
O=c1[nH]c(=O)n(Cc2ccco2)c2c1C(C(F)(F)F)(C(F)(F)F)N=C(CCC1CCCCC1)N2	1.4	-3.7	1.15	nt	0.1	-16.7	nt	nt	nt	nt	nt	nt
Clc1cccc(-c2nnc(SC/C=C/c3ccccc3)n2Cc2ccco2)c1	-10.2	6.9	-3.31*	nt	-26.0	-10.7	0.00524	?	0.0303	0.00592*	0.0153*	?
S=c1nc(-c2ccccc2)oc2c1CCCC2	-5.1	15.2	5.3*	nt	9.9	-16.3	0.00844	0.0446*	0.0324	0.0122*	?	0.0128*
O=C(NC(Cc1ccccc1)C(=O)OCC(=O)N1CCc2ccccc21)c1ccco1 (stereo unspecified)	6.5	-10.2	-3.68*	nt	-4.6	-5.0	0.0149	0.00499	0.0218*	0.00696	0.0147	0.00966
COC(=O)CNC(=O)Cc1c(F)cccc1Cl	3.4	14.5	nt	nt	1.0	-6.9	nt	nt	nt	nt	nt	nt
O=C(NC(=S)Nc1cccc(F)c1)c1cccc([N+](=O)[O-])c1	nt	-6.4	151*	nt	nt	nt	0.0307*	0.154*	?	0.0708*	0.085*	0.019*
Cc1ccc2cc(C(c3nnnn3C(C)(C)C)N3CCCCCC3)c(=O)[nH]c2c1 (stereo unspecified)	-5.1	-134.6	nt	0.465	1.2	-0.7	0.00911	0.00677	0.0302	0.0069	0.0247	0.0106
O=C(OCn1ncc(Cl)c(Cl)c1=O)c1ccc(F)cc1	-9.4	20.3	-4.11*	nt	-29.5	-17.3	0.0069	?	0.0256*	0.0076	?	0.0108
O=C(O)c1ccccc1NC(=S)NC(=O)c1sc2ccccc2c1Cl	0.0	-44.6	-3.34	3.13	12.7	-16.6	nt	nt	nt	nt	nt	nt
O=C1c2ccccc2NC(c2ccc(Cl)cc2Cl)N1O (stereo unspecified)	-19.6	-19.4	3.84*	nt	-22.0	-4.7	0.0102	0.0209*	0.0315	0.00946*	0.0214	0.00971
Cc1cccc(Nc2nnc(SCC(=O)Nc3ncc(C(F)(F)F)cc3Cl)s2)c1C	3.9	-0.5	-3.59*	nt	5.5	-15.8	0.00587	0.00518	0.0241*	0.00666	?	0.0101
COc1ccc(-n2cnnc2SCC(=O)Nc2cc(S(=O)(=O)N3CCCCC3)ccc2C)cc1	-18.0	8.0	-4.43*	nt	1.5	-8.2	0.00896	0.00568	0.0261*	0.00425	0.0137*	0.0115
Cc1onc(-c2ccccc2)c1C(=O)O/N=C(\N)c1ccc([N+](=O)[O-])o1	nt	-3.7	nt	nt	nt	9.3	nt	nt	nt	nt	nt	nt
COc1ccc(CNC(=O)C(C)Sc2ccc(C)cc2)cc1 (stereo unspecified)	2.9	28.1	-1.12	-0.575	0.4	-14.6	nt	nt	nt	nt	nt	nt
COc1ccc2oc(C(=O)CCC(=O)O)c(N)c2c1	-7.8	-50.7	nt	nt	2.3	-22.2	nt	nt	nt	nt	nt	nt
CCCCCCCCCCC(=O)NNC(=O)c1c(O)c2ccccc2n(CC)c1=O	1.1	-96.9	5.17*	-1.09	-12.6	1.9	0.0151	0.0153*	0.0314	0.00991*	0.0185	0.0116
CCOC(=O)c1oc2ccccc2c1NC(=O)CN1CCOCC1	3.7	8.7	-0.292	nt	-2.2	-0.4	nt	nt	nt	nt	nt	nt
Fc1ccc(-c2csc(=S)[nH]2)cc1	-4.0	14.8	82.6*	1.77	3.2	-5.4	0.0386*	0.114*	0.0469*	0.0748*	0.0871*	0.0251*
c1ccc(CSc2nnc(NC3=NCCCCC3)s2)cc1	3.6	-8.7	nt	-0.579	8.3	-10.1	0.00764	0.00523	0.0282	0.00722	0.034*	0.0105
COc1ccccc1N1CCN(C(c2ccc(F)cc2)c2nnnn2C(C)C)CC1 (stereo unspecified)	-6.7	2.4	0.00594	nt	8.8	-2.1	nt	nt	nt	nt	nt	nt
CCNc1nc(NCC)n2c(SCC(=O)c3ccc(C(C)C)cc3)nnc2n1	-0.7	5.5	-1.66	nt	12.0	-4.7	nt	nt	nt	nt	nt	nt
COC(=O)c1sccc1NC(=S)OC	nt	-6.0	4.75*	nt	nt	-10.9	?	0.0123*	0.0334	0.0161*	?	0.0131*
COC(=O)c1ccc(C(=O)Nc2ccc(C(C)C)cc2N)cc1	-1.5	10.5	-1.39	0.533	-4.9	-9.3	nt	nt	nt	nt	nt	nt
